Measurements published in ChEMBL document CHEMBL1136733, “Pyrrolopyrazinedione-based inhibitors of human hormone-sensitive lipase” (J Med Chem, 2003).

What was measured:
[1] = molecular target: T1, Hormone-sensitive lipase (Homo sapiens, UniProt Q05469); assay: Inhibitory activity against Human Hormone-sensitive lipase (HSL) expressed in the baculovirus was determined by HSL [14 C] cholesteryl oleate assay
T1 sequence (Q05469 whole entry): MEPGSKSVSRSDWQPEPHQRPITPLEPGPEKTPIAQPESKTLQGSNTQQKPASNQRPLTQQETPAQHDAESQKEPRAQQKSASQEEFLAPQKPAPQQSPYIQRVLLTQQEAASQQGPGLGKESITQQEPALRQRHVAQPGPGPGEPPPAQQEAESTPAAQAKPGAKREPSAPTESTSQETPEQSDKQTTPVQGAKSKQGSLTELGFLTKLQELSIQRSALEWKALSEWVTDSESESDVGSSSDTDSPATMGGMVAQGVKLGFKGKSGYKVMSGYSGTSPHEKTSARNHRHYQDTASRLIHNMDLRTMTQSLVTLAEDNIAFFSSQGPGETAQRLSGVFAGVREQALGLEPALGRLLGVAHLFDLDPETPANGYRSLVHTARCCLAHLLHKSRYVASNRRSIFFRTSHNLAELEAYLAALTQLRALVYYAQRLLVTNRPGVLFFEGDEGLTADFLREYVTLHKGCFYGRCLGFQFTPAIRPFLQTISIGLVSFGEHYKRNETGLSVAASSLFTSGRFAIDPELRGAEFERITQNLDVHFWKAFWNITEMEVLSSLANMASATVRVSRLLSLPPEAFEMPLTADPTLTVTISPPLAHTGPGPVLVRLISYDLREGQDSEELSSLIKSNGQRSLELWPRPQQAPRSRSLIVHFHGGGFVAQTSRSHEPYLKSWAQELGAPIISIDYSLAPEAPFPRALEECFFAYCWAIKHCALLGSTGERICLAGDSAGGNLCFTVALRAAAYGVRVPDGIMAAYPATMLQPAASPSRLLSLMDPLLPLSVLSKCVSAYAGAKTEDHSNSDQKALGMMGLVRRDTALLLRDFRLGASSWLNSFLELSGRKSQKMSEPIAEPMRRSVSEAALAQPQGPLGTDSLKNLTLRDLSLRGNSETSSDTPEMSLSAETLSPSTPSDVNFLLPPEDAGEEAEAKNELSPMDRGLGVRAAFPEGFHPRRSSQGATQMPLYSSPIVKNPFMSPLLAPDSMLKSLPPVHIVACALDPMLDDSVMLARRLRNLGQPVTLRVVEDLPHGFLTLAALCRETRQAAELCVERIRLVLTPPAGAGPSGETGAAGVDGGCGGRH
Outline: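 Recombinant human HSL from Sf9/baculovirus expression, Ni-NTA purified. Substrate was a [14C]cholesteryl oleate emulsion. IC50 derived from 8-point concentration curves run in triplicate.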

[2] = molecular target: T1, Hormone-sensitive lipase; assay: Inhibitory activity against human hormone-sensitive lipase (HSL) expressed in the baculovirus was determined by p-nitrophenyl butyrate (PNPB) assay
Outline: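 Recombinant human HSL (His-tagged, Sf9/baculovirus, Ni-NTA purified), 10 ng per reaction in 20 mM KPO4 pH 7.4, 1 mM EDTA, 0.1% Triton X-100, 5 mM p-nitrophenyl butyrate, 5% DMSO. Incubated 1 h at 27 °C, absorbance read at 400 nm. Full 8-point IC50 curves run in triplicate.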

- IC50 [1]: 260 nM
- IC50 [2]: 210 nM
Compound: COC(=O)C1CC2(COCc3ccccc3)C(=O)N(CCCCc3ccccc3)CC(=O)N2C1c1ccco1 (configuration not stated)
